Results as given in ChEMBL document CHEMBL4145643, “Antiplasmodial β-Triketone-Flavanone Hybrids from the Flowers of the Australian Tree Corymbia torelliana” (J Nat Prod, 2018).
pIC50: −log10 of the molar value. Activity calls are given as the source filed them. No cut-off for these calls is given here.

Tests used:
Plasmodium falciparum [1] = assay: Antiplasmodial activity against 4-aminoquinoline/antifolates-resistant Plasmodium falciparum Dd2 ring stage infected in human erythrocytes at 40 uM after 72 hrs by DAPI staining based method; assay type: functional
In short: (§1)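 Sorbitol-synchronized ring-stage parasites at 2% parasitemia, 0.3% hematocrit in human O+ erythrocytes. Culture medium: RPMI-1640 with glutamine, hypoxanthine, Albumax, human serum. 16-point concentration-response, 40 μM to 0.5 nM. Incubated 72 h under 95% N2, 5% O2, 5% CO2. DAPI added in permeabilization buffer (Triton X-100, saponin, EDTA). Parasites counted by confocal high-content imaging. Normalized to DMSO and 5 μM puromycin controls. IC50 from four-parameter logistic fit.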

HEK293 = assay: Cytotoxicity against human HEK293 cells at 40 uM after 72 hrs by resazurin dye based fluorescence assay; assay type: cell-based; settings: hek293, 72 h
In short: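 HEK293 cells grown in DMEM with 10% FBS, seeded at 2000 cells/well 24 h before dosing. Compounds given as in the parasite assay (top 40 μM), 72 h at 37 °C and 5% CO2. Medium then replaced with 44 μM resazurin; fluorescence (530/595 nm) read after a further 5–6 h. Normalized to in-plate controls.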

Plasmodium falciparum [2] = assay: Antiplasmodial activity against drug-sensitive Plasmodium falciparum 3D7 ring stage infected in human erythrocytes at 40 uM after 72 hrs by DAPI staining based method; assay type: functional, organism-based
In short: (§2)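 Sorbitol-synchronized ring-stage parasites in O+ erythrocytes (2% parasitemia, 0.3% hematocrit), culture medium RPMI-1640 with Albumax and human serum. 16-point dilution series, 40 μM to 0.5 nM, 72 h at 95% N2/5% O2/5% CO2. Parasites stained with DAPI in Triton X-100/saponin permeabilization buffer, counted by confocal imaging. Normalized to 0.4% DMSO and 5 μM puromycin controls. IC50 from four-parameter logistic fit.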

Plasmodium falciparum [3] = assay: Antiplasmodial activity against drug-sensitive Plasmodium falciparum 3D7 ring stage infected in human erythrocytes after 72 hrs by DAPI staining based method; assay type: functional, organism-based; settings: 3D7, 72 h; in short: as §2
Plasmodium falciparum [4] = assay: Antiplasmodial activity against 4-aminoquinoline/antifolates-resistant Plasmodium falciparum Dd2 ring stage infected in human erythrocytes after 72 hrs by DAPI staining based method; assay type: functional, organism-based; settings: Dd2, 72 h
In short: as §1, with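 “erythrocytes.” for “erythrocytes. Culture medium: RPMI-1640 with glutamine, hypoxanthine, Albumax, human serum.”, “nM.” for “nM. Incubated 72 h under 95% N2, 5% O2, 5% CO2.”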

Row | SMILES | Activity (HEK293; 40 µM) | pIC50 (Plasmodium falciparum [3]) | further results
1 | CCc1nc(N)nc(N)c1-c1ccc(Cl)cc1 [PYRIMETHAMINE] | 62% | – | Activity (Plasmodium falciparum [1]): 62%
2 | CC(C)CC[C@]1(O)[C@H](O)C(C)(C)[C@@H](O)C(C)(C)[C@@H]1O | Non-Toxic | – | Activity (Plasmodium falciparum [2]): inactive; Activity (Plasmodium falciparum [1]): inactive
3 | Cc1c(O)c([C@H](CC(C)C)C2=C(O)C(C)(C)C(=O)C(C)(C)C2=O)c(O)c2c1O[C@H](c1ccccc1)CC2=O | 75% | 5.49 | –
4 | CCN(CC)CCCC(C)Nc1ccnc2cc(Cl)ccc12 (stereo not given) [CHLOROQUINE] | Non-Toxic | – | –
5 | Cc1c(O)c2c(c3c1OC1=C(C(=O)C(C)(C)C(=O)C1(C)C)[C@@H]3CC(C)C)O[C@H](c1ccccc1)CC2=O | Non-Toxic | 5.14 | –
6 | Cc1c2c(c(O)c3c1OC1=C(C(=O)C(C)(C)C(=O)C1(C)C)C3CC(C)C)C(=O)C[C@@H](c1ccccc1)O2 (stereo not given in full) | Non-Toxic | 5.01 | pIC50 (Plasmodium falciparum [4]): 4.92
7 | C[C@H]1[C@@H](O)O[C@@H]2O[C@@]3(C)CC[C@H]4[C@H](C)CC[C@@H]1[C@@]24OO3 [ARTENIMOL] | – | 9.40 | pIC50 (Plasmodium falciparum [4]): 9.37; Activity (HEK293; 20 µM, in the assay text read “at 20 uM” for “at 40 uM”): 83%
8 | C[C@H]1[C@H](OC(=O)CCC(=O)O)O[C@@H]2O[C@@]3(C)CC[C@H]4[C@H](C)CC[C@@H]1[C@@]24OO3 [ARTESUNATE] | – | 9.00 | Activity (HEK293; 20 µM, in the assay text read “20 uM” for “40 uM”): 94%
9 | CC(C)C[C@H]1C[C@@]2(CC[C@H]3C[C@@H]2C3(C)C)OC2=C1C(=O)C(C)(C)C(=O)C2(C)C | Non-Toxic | 4.78 | Activity (Plasmodium falciparum [1]): inactive
10 | Cc1c(O)c2c(c3c1OC1=C(C(=O)C(C)(C)C(=O)C1(C)C)[C@H]3CC(C)C)O[C@H](c1ccccc1)CC2=O | Non-Toxic | 5.14 | –
11 | Cc1c(O)c([C@@H](CC(C)C)C2=C(O)C(C)(C)C(=O)C(C)(C)C2=O)c(O)c2c1O[C@H](c1ccccc1)CC2=O | 75% | 5.49 | –
